An excerpt weighted towards active compounds, which were near 1.2% of everything screened.
NS3 helicase inh: inhibitors of HCV NS3 helicase, primary screen, biochemical, Cy5 molecular beacon fluorescence. NS3 helicase DNA unwinding. Hepatitis C virus NS3 helicase. inhibition, % at 10.9 µM. 0.56% of 290,000 active;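 active = inhibition above the mean of all tested compounds plus 3 SD, set per campaign, cut at about 35% in these data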
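System: HCV NS3 helicase fragment; control set: DMSO and thioflavine S; technique: Cy5 fluorescence at 0 and 60 min, beacon hairpin quenching; reagent: beacon DNA duplex substrate plus ATP; replicates: singlicate; schedule: 1 h reaction at 25 °C, ATP-initiated; medium: MOPS buffer pH 6.5 with MgCl2, DTT, Tween20, BSA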
EBNA-1 inh: EBNA-1 DNA-binding inhibitors, primary screen, biochemical, fluorescence polarization | inhibition, % at 14.8 µM | AID 1950, 2009 | 0.34% of 300,000 active; in the data active = inhibition above about 28%
HCV core dimer: inhibitors of HCV core protein dimerization, primary screen, biochemical, TR-FRET, high-throughput. inhibition, % at 5 µM. AID 1899, 2009. TR-FRET GST/Flag-core106 dimerization, 1536-well. 0.33% of 300,000 active;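 active = inhibition above the mean of all tested compounds plus 3 SD, set per screening campaign, cut at about 45% in these data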
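Test system: GST/Flag-tagged HCV core106 proteins; Medium: KF-containing HEPES buffer, pH 7.45, DTT, CHAPS, BSA; Times: compound-protein-antibody incubation 4 h at 22.5 °C; Detection: TR-FRET 671 and 617 nm emission; Benchmarks: wells lacking GST-core106 and wells with excess unlabelled core106.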
ZTA DNA inh: blocks Epstein-Barr virus ZTA, an EBNA-1 counter-screen; AID 2234; ZTA-DNA binding, fluorescence polarization; inhibition, % at 11 µM; 0.15% of 320,000 active; P03206; in the data active = inhibition above about 33%
Target sequence (P03206 whole entry, looked up): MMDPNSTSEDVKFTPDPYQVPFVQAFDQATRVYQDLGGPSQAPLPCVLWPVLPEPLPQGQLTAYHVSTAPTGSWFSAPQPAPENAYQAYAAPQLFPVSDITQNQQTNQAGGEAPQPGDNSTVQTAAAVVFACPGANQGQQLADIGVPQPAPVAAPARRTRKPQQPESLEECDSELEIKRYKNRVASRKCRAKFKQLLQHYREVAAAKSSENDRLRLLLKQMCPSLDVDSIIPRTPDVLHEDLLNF
NS3 helicase cf: HCV NS3 helicase inhibitors, retest, confirmation, biochemical, Cy5 molecular beacon fluorescence, triplicate; shares compounds with NS3 helicase inh; NS3 helicase DNA unwinding; inhibition, % at 10.9 µM; 31% of 1,600 active; AID 1943, 2009;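 active = inhibition above the mean of all tested compounds plus 3 SD, cutoff set per campaign, cut at about 36% in these data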
DNA FID counter: compounds displacing fluorescent DNA intercalator, artefact control for HCV NS3 helicase inhibitor project, biochemical, FID fluorescence, triplicate; shares compounds with NS3 helicase inh; DNA fluorescent intercalator displacement; inhibition, % at 7.9 µM; 4% of 1,600 active; AID 1945, 2009; in the data active = inhibition above about 37%;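 also: higher means more displacement of ethidium bromide from the DNA hairpin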
DNA FID DR: compounds displacing fluorescent intercalator from DNA, dose response, counter-screen for HCV NS3 helicase inhibitor project, biochemical, fluorescence. IC50, µM. fluorescent intercalator displacement from DNA. shares compounds with NS3 helicase inh. 120 tested, under 10 active; call rule not given here
Large screens that a line does not name were inactive (follow-up assays come after a bar, where shown).

CCC(OC(=O)c1cccs1)C(=O)NCc1ccco1 (stereo not drawn)	none
O=C(NCCNc1ccc(Cl)cc1[N+](=O)[O-])c1ccccc1F	NS3 helicase inh 41 | NS3 helicase cf inactive | DNA FID counter inactive
COc1ccccc1C1C2=C(CCCC2=O)N(CC(=O)O)C2=C1C(=O)CCC2	NS3 helicase inh 41 | NS3 helicase cf inactive | DNA FID counter inactive
Cc1cc(/C=C2\SC(=S)NC2=O)c(C)n1-c1ccccc1	NS3 helicase inh 39 | NS3 helicase cf inactive | DNA FID counter inactive
CCOC(=O)c1cc2c(C)n(-c3ccc(OCC)cc3)c(C)c2cc(C(=O)OCC)c1=O	none
O=C(CCC(=O)NCc1ccccc1)NCc1ccccc1	NS3 helicase inh 48 | NS3 helicase cf inactive | DNA FID counter inactive
COc1ccc(Br)cc1C1CC(=O)N2CN(Cc3ccccc3)CSC2=C1C#N (stereo not drawn)	NS3 helicase inh 51 | NS3 helicase cf 40 | DNA FID counter inactive
Cc1cc(NS(=O)(=O)c2ccc(NC(=O)CCc3ccccc3)cc2)no1	NS3 helicase inh 41 | NS3 helicase cf inactive | DNA FID counter inactive
O=C(COC(=O)CCc1c[nH]c2ccccc12)NCc1ccccc1	NS3 helicase inh 43 | NS3 helicase cf inactive | DNA FID counter inactive
O=C(O)c1ccn2c(C(=O)c3ccccc3)c(-c3ccccc3)cc2c1	none
Cc1ccc(Cl)c2c(N=Nc3ccccc3)c(O)[nH]c12	none (no result: EBNA-1 inh, HCV core dimer, ZTA DNA inh)
CC(=O)Nc1ccc(NC(=O)CSc2ccc(-c3ccco3)nn2)cc1	none
Cc1ccc(Nc2cc(C)nn2-c2nc(C)cc(=O)[nH]2)cc1	NS3 helicase inh 39 | NS3 helicase cf inactive | DNA FID counter inactive
CCOC(=O)C(C(C)=O)c1c(Br)c(O)c(O)c2c(C(=O)c3ccc(C)cc3)coc12 (stereo not drawn)	NS3 helicase inh 38 | NS3 helicase cf inactive | DNA FID counter inactive
CC1CC/C(=C\c2ccc3c(c2)OCO3)C(=O)/C1=C/c1ccc2c(c1)OCO2 (stereo not drawn)	NS3 helicase inh 38 | NS3 helicase cf inactive | DNA FID counter inactive
N#CC1=C(S)N(c2ccccc2)C(c2ccc(-c3ccccc3Cl)o2)NC1=O (stereo not drawn)	NS3 helicase inh 42 | NS3 helicase cf 51 | DNA FID counter inactive
Cc1cccc(Nc2ccc([N+](=O)[O-])cc2C(=O)O)c1	NS3 helicase inh 37 | NS3 helicase cf 66 | DNA FID counter inactive
Nc1ccc(N2CCN(c3ccc(F)cc3)CC2)cc1	none
Cc1ccc(C)n1N1C(=O)/C(=C\c2ccc(Cl)cc2)SC1=S	NS3 helicase inh 43 | NS3 helicase cf inactive | DNA FID counter inactive
Oc1c(Br)cc(Br)cc1/C=N/NC(=S)N[C@H]1CC2C=CC1C2 (stereo partly drawn)	NS3 helicase inh 37 | NS3 helicase cf 59 | DNA FID counter inactive | DNA FID DR inactive
Cc1ccc(CC(=O)O/N=C(\N)Cc2ccc([N+](=O)[O-])cc2)cc1	NS3 helicase inh 38 | NS3 helicase cf inactive | DNA FID counter inactive
O=C1/C(=C/c2cccnc2)CCc2c1[nH]c1ccccc21	none
O=C(Nc1cc2c3c(c1)CC(=O)N3CCC2)c1ccco1	none (no result: NS3 helicase inh)
O=C1C(=Cc2ccco2)C(=O)c2ccccc21	NS3 helicase inh 50 | NS3 helicase cf inactive | DNA FID counter inactive
CC1(c2ccc(Cl)cc2Cl)NC(=O)N(CC(=O)NC2CCCCC2)C1=O (stereo not drawn)	none (no result: NS3 helicase inh, EBNA-1 inh, HCV core dimer)
CN(C)c1ccc(/C=N/NC2=NS(=O)(=O)c3ccccc32)cc1	NS3 helicase inh 40 | NS3 helicase cf inactive | DNA FID counter inactive
Cc1ccc(Cn2c(/C=C/c3ccco3)nc3ccccc32)cc1	NS3 helicase inh 43 | NS3 helicase cf inactive | DNA FID counter inactive
CCCN(CC(=O)Nc1ccccc1C)C(=O)C1CC(=O)N(c2ccc(CC)cc2)C1 (stereo not drawn)	none (no result: NS3 helicase inh, EBNA-1 inh, HCV core dimer)
O=C(c1cccc(S(=O)(=O)N2CCN(c3ccc(F)cc3)CC2)c1)N1CCCC(C(F)(F)F)C1 (stereo not drawn)	none (no result: NS3 helicase inh)
O=C(/C=C/c1cccc(F)c1)N1CCN(c2ncccn2)CC1	none
COc1cc(OC)c(C(=O)OCC(=O)Nc2nnc(-c3ccccc3)o2)cc1OC	none (no result: NS3 helicase inh, EBNA-1 inh, HCV core dimer)
COc1ccc(NC(=O)c2ccccc2-c2ccc(C(F)(F)F)cc2)cc1S(=O)(=O)N1CCOCC1	none
COc1ccc(/C=N/NC2=NS(=O)(=O)c3ccccc32)cc1	none
CCn1cnc2cc(NCc3ccc(OC)cc3)ccc21	none
COc1cc2[nH]c(=S)n(Cc3ccccc3)c(=O)c2cc1OC	none
CC1(C)Oc2cc(N)c([N+](=O)[O-])cc2O1	NS3 helicase inh 54 | NS3 helicase cf inactive | DNA FID counter inactive
COc1ccc(N2Cc3ccc(C(=O)N/N=C\c4ccc(O)cc4O)cc3C2)cc1	NS3 helicase inh 40, HCV core dimer 68 | NS3 helicase cf inactive | DNA FID counter inactive
NC(=O)COC(=O)c1cc(-c2ccco2)nc2ccccc12	none
CSc1ccc(NC(=O)Nc2ccc(C(=O)NCC(=O)O)cc2)cc1	none (no result: EBNA-1 inh, HCV core dimer, ZTA DNA inh) | NS3 helicase cf inactive | DNA FID counter inactive
COc1ccc(C(=O)NC2CC(C)(C)Cc3c2cnn3-c2ccccc2)cc1OC (stereo not drawn)	none
C#CCOCCOCCOCCNc1nc(N2CCOCC2)nc(N2CCN(C(=O)CCCCCCCCCCNC(=O)[C@H]([C@@H](C)CC)n3cc(CCCCN=C(N)N)nn3)CC2)n1	none (no result: NS3 helicase inh)
COc1ccc(-c2noc3c2-c2nc(-c4c(F)cccc4F)sc2CC3)cc1	none
O=C1NC(=S)S/C1=C\c1ccc(SCc2ccccc2)o1	NS3 helicase inh 47 | NS3 helicase cf 81 | DNA FID counter inactive
COc1ccc(NC(=O)c2cc(-c3ccco3)nc3ccccc23)cc1S(=O)(=O)N1CCOCC1	NS3 helicase inh 54, HCV core dimer 81 | NS3 helicase cf 73 | DNA FID counter inactive
CCCn1c(/C=C/c2ccco2)nc2ccccc21	NS3 helicase inh 52, HCV core dimer 51 | NS3 helicase cf inactive | DNA FID counter inactive
Cc1[nH]n(C(N)=S)c(=O)c1N=Nc1cccc(Cl)c1	NS3 helicase inh 58 | NS3 helicase cf inactive | DNA FID counter inactive
O=C(NNC(=O)C12CC3CC(CC(C3)C1)C2)c1ccccc1[N+](=O)[O-]	none

High-throughput results (PubChem)
